OX1R antag-1: antagonists of human orexin 1 receptor (OX1R); Orexin/Hypocretin receptor type 1 (Homo sapiens), O43613; OX1R-expressing cells, FRET antagonist read-out; inhibition, % at 6.6 µM; actives 1.8% (n = 330,000); AID 485270, 2010; in the data active = inhibition mostly above about 38%, no sharp cut-off; inactive = mostly below about 40%;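 note: 0% = agonist challenge alone and 100% = reference antagonist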
Target sequence (O43613 whole entry, looked up): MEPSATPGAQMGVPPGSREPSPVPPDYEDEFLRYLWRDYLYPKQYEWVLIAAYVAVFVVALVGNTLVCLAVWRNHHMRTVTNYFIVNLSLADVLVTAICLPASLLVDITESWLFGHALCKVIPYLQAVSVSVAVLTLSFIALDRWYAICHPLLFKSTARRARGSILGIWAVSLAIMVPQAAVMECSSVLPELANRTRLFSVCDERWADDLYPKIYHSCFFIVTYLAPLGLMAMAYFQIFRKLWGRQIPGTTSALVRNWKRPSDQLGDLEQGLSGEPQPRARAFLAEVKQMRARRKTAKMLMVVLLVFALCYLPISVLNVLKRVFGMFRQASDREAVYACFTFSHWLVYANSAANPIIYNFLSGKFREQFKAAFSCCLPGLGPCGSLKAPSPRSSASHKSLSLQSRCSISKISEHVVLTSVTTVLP
CHO parental Ca: ATP-evoked calcium signal inhibitors, parental CHO, primary screen, counter-screen for OX1R antagonist project, cell-based, fluorescence, Fluo-8 calcium dye; parental CHO-K1, ATP-induced calcium, Fluo-8 fluorescence; actives 0.63% (n = 330,000); inhibition, % at 5.6 µM;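 active = inhibition above that plate's mean sample inhibition plus 3 SD, cut at about 26% in these data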;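 note: 0% = ATP-challenged DMSO wells and 100% = DMSO wells without ATP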
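Test system: untransfected parental CHO cell line. Compound: one dose, 5.6 µM nominal. Detection: intracellular calcium via Fluo-8 no-wash fluorescent dye. Measure: % inhibition. Benchmarks: ATP-challenged DMSO wells low, unchallenged DMSO wells high.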
OX1R antag-2: OX1R (HCRTR1) antagonists, primary screen, fluorescence, CHO/OX1R cells, Fluo-8 calcium, orexin A. inhibition, % at 5 µM. Orexin/Hypocretin receptor type 1 (Homo sapiens), O43613. actives 0.43% (n = 330,000). Fluo-8 calcium fluorescence;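 active = inhibition above its plate's threshold, mean inhibition of all tested compounds on the plate plus 3 SD, cut at about 37% in these data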;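 note: 0% = orexin A challenge wells and 100% = SB-334867-A antagonist wells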
TAAR1 ag: human TAAR1 agonists, primary screen, Fluo-8 calcium fluorescence, CHO RD-HGA16 cells; vehicle wells 0%, saturating PEA agonist 100%; Trace amine-associated receptor 1 (Homo sapiens), Q96RJ0; AID 624467, 2012; activation, % at 3 µM; actives 0.99% (n = 360,000);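 active = activation above the mean activation of all test compounds in the run plus 3 SD, cut at about 38% in these data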
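test system = CHO RD-HGA16 cells carrying human TAAR1 plus Gα16 | schedule = 17-24 h seeding, 75 min 37 °C dye, 30 min RT | compound dosing = 3 µM single concentration | control set = DMSO and PEA EC100 | replicates = n 1 | signal = Fluo-8 fluorescence, 5 s baseline then 140 s kinetic read | measure = percent activation vs PEA EC100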
GPR7 antag: GPR7 receptor antagonists, primary screen, cell-based, fluorescence, single concentration; Neuropeptides B/W receptor type 1 (Homo sapiens), P48145; AID 1861, 2009; GPR7-expressing cells, fluorescence antagonist assay; inhibition, % at 4.4 µM; actives 1.1% (n = 290,000); in the data active = inhibition above about 16%, passing the limit was not always enough;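 note: cells stimulated with the agonist NPW; 0% = agonist with vehicle and 100% = vehicle without agonist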
Target sequence (P48145 whole entry, looked up): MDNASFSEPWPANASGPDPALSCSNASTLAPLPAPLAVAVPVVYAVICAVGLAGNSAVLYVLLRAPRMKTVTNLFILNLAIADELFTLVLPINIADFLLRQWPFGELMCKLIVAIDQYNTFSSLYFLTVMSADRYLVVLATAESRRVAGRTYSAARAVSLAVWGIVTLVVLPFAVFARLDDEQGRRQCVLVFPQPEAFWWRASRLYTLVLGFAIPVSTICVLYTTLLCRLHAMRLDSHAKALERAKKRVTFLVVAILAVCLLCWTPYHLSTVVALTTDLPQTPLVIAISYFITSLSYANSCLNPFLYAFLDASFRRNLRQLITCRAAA
TAAR1 antagonist: human TAAR1 antagonists, primary screen, Fluo-8 calcium fluorescence, CHO RD-HGA16 cells | antagonist | actives 1.5% (n = 360,000) | Trace amine-associated receptor 1 (Homo sapiens), Q96RJ0 | inhibition, % at 3 µM;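 active = inhibition above a per-plate cutoff, the mean inhibition of test compounds on that plate plus 3 SD, cut at about 49% in these data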;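 note: 0% = DMSO plus EC80 beta-PEA response and 100% = DMSO alone without agonist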
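Test system: RD-HGA16 CHO cells with stable hTAAR1 and Gα16 / Probe or stimulus: EC80 β-phenethylamine stimulus / Times: seeding 17-24 h prior, 75-min 37 °C, 30-min RT dye loading / Detection: Fluo-8 calcium-sensitive fluorescence / Read-out basis: % inhibition scaled between DMSO and EC80 PEA controls / Repeats: singlicate, one well per test compound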
OX1R Fluo8 conf: OX1R (HCRTR1) antagonists, confirmation, fluorescence, CHO/OX1R cells, Fluo-8 calcium, orexin A. orexin A calcium Fluo-8 fluorescence. inhibition, % at 5 µM. shares compounds with OX1R antag-2. actives 38% (n = 1,100); in the data active = inhibition above about 29%;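 note: 0% = agonist challenge alone and 100% = reference antagonist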
CHO Ca counter: ATP-evoked calcium inhibition in parental CHO, counter-screen for OX1R antagonist project, cell-based, fluorescence, CHO-K1, triplicate. shares compounds with OX1R antag-2. inhibition, % at 5.6 µM. ATP-induced calcium, Fluo-8 fluorescence. AID 492965, 2010. actives 9.3% (n = 1,100);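 active = inhibition above a per-plate limit, the mean inhibition of that plate's test compounds plus 3 SD, cut at about 25% in these data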;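 note: 0% = ATP challenge with DMSO and 100% = DMSO without ATP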
* = called active by the depositor; · = no result given. In the library only some 4.6% were active in any assay of this set; here they are far more common.

SMILES | OX1R antag-1 | CHO parental Ca | OX1R antag-2 | TAAR1 ag | GPR7 antag | TAAR1 antagonist | OX1R Fluo8 conf | CHO Ca counter
NC(=O)c1ccc(N2CCN(S(=O)(=O)c3ccccc3)CC2)c([N+](=O)[O-])c1 | 56 | 32 | 23 | 9 | 3 | 34 | · | ·
O=C(NCc1ccccn1)c1ccc(Cl)c(NC2=NC3CS(=O)(=O)CC3S2)c1 (centres undefined) | -2 | 18 | 9 | 9 | -10 | -22 | · | ·
COc1ccc(OC)c(S(=O)(=O)Nc2ccc3c(c2)OCCO3)c1 | · | · | · | 0 | · | 5 | · | ·
Cn1c(=O)c2cc(NC(=O)OCCF)ccc2n1Cc1cccc(C(F)(F)F)c1 | · | · | · | 4 | · | -11 | · | ·
CC(C)NC(=O)N1Cc2cc(C(=O)NC3CCCCC3)nc(-c3cccc(-c4cccnc4)c3)c2[C@@H]1CCO | · | · | · | 4 | · | 25 | · | ·
O=C(CN(C(=O)c1ccccc1Cl)C1CCCCC1)Nc1ccc(Cl)c([N+](=O)[O-])c1 | 18 | 11 | 36 | 6 | 15 | 17 | 20 | 6
COc1ccc(N2CCN(C(=O)CSc3ccc([N+](=O)[O-])cc3)CC2)cc1 | 12 | -12 | 32 | 4 | 2 | 23 | 21 | 7
COc1ccc(CCNC(=O)C(=O)NCC2CCCN2S(=O)(=O)c2cccs2)cc1 (centres undefined) | 9 | -18 | -27 | 18 | · | 46 | · | ·
NC(=O)c1ncn([C@@H]2O[C@H](C(=O)N[C@H](Cc3c[nH]c4ccccc34)C(=O)NCC(=O)N3CCCCC3)[C@@H](O)[C@H]2O)n1 | · | · | · | 1 | · | -4 | · | ·
CC(C)C[C@@H]1COc2cc(N3CCC[C@H]3CO)ccc2S(=O)(=O)N1 | · | · | · | 2 | · | -15 | · | ·
CCOC(=O)C1=CC[C@@H](c2ccccc2Cl)N(S(=O)(=O)c2ccc(C)cc2)[C@H]1C(=O)OCC | 27 | 10 | 60* | 6 | · | 8 | 10 | 5
O=C(O)CN(Cc1ccccc1)S(=O)(=O)c1ccc2c(c1)OCCO2 | 33 | -5 | 39 | 2 | -5 | 0 | 3 | 5
CC1(C)NC(=O)N(CC(=O)Nc2nc(-c3ccc(F)cc3)cs2)C1=O | 7 | 1 | -10 | 9 | -8 | 35 | · | ·
COc1ccc(NC(=O)CCNS(=O)(=O)c2ccc3[nH]c(=O)oc3c2)cc1Cl | 18 | 3 | -2 | 0 | -6 | 2 | · | ·
COc1ccc(CN(C)C(=O)c2ccc(Oc3ccccc3)cc2)cc1F | 13 | -4 | -27 | 1 | 13 | 32 | · | ·
CC(=O)NC(NC(=S)Nc1ccc(N=Nc2ccccc2)cc1)C(Cl)(Cl)Cl (centres undefined) | 5 | 23 | 37 | 19 | -8 | 13 | 41* | 15
COc1ccc(/C=C2\SC(=O)NC2=S)cc1OC | 42 | 24 | 42 | 3 | 6 | 18 | 3 | -2
O=C(c1ccco1)N1CCN(c2ncccn2)CC1 | -6 | 12 | 23 | 1 | -14 | -9 | 5 | 4
CCN1CCc2c(OCC(=O)Nc3ccccc3)cccc2C1=O | 11 | -11 | -10 | 2 | -8 | 1 | · | ·
Nc1cc(N)nc(SCC(=O)Nc2cc(S(=O)(=O)N3CCOCC3)ccc2Cl)n1 | 9 | -6 | -13 | 6 | 17 | -22 | · | ·
Cc1nn(S(=O)(=O)c2cccs2)c(C)c1Sc1ccccc1 | · | · | · | · | -6 | · | · | ·
CCN(CC)C(=O)C1=C(C)N(Cc2ccccc2)C(=O)C(CC(=O)NCc2cccc3ccccc23)C1 (centres undefined) | · | · | · | 16 | · | -21 | · | ·
COc1ccc(NC(=O)CSc2nnc(-c3ccoc3C)n2CCc2ccccc2)cc1 | 65 | -31 | 32 | 10 | 17 | 13 | 9 | -8
COCCNc1nc(Nc2ccc(C#N)cc2)c2sccc2n1 | · | · | · | 8 | · | 10 | · | ·
CCCc1ccc(C(=O)NC(=O)c2ccccc2O)cc1 | 23 | 10 | 27 | 28 | 3 | -7 | 9 | 73*
SMILES | OX1R antag-1 | CHO parental Ca | OX1R antag-2 | TAAR1 ag | GPR7 antag | TAAR1 antagonist | OX1R Fluo8 conf | CHO Ca counter
COc1ccc(OC)c(C(c2nnnn2C2CCCC2)N2CCc3ccccc3C2)c1 (centres undefined) | 13 | -7 | -8 | 4 | 14 | -7 | · | ·
Cc1cc(C)c(C)c(S(=O)(=O)N2CCC(C(=O)NCCCN3CCCC3=O)CC2)c1C | 1 | -37 | -2 | 8 | · | -7 | · | ·
CCCCCCCCNc1ncnc2ccccc12 | 36 | -3 | 90* | · | 8 | · | 16 | 85*
CC(CCCN1CCCC1)Nc1ccnc2cc(Cl)ccc12 (centres undefined) | · | · | · | 0 | · | -2 | · | ·
COc1ccccc1NC(=O)COC(=O)c1cc(C)oc1C | 18 | -38 | -1 | 3 | · | -2 | · | ·
COc1ccccc1NC(=O)Nc1ccc(-n2ccc(C(F)(F)F)n2)cc1 | 7 | -3 | 34 | 3 | -4 | -22 | 5 | 4
C=CCNC(=S)NC(=O)c1oc2ccccc2c1C | 21 | 5 | 40 | 3 | -14 | 3 | 38* | -13
O=[N+]([O-])c1ccc(Cl)cc1CNc1ccc(F)c(F)c1 | 21 | -11 | 38 | -1 | -13 | 6 | 1 | -4
Cc1ccc(S(=O)(=O)NCC2CCN(C(=O)C(=O)c3cc4ccccc4o3)CC2)cc1 | · | · | · | 0 | · | -21 | · | ·
Cc1ccc(C(=O)NCCc2ccccc2)cc1 | 10 | -3 | 4 | · | -13 | · | · | ·
O=C(N/N=C/c1ccccn1)c1cc(-c2ccc(Br)cc2)nc2ccccc12 | 24 | 20 | 50* | 0 | -12 | 6 | 40* | 23
CC(C)Cc1nnc(NC(=O)CCC(=O)N2CCN(Cc3ccccc3)CC2)s1 | -2 | -17 | -23 | 1 | -13 | -16 | · | ·

Screening data as filed in PubChem BioAssay.
